Data as given in article PMC2882528 (Molecular pharmaceutics, 2010).

Legend:
Assay type in all cases: cell-based, rat
CHOP = assay: Western blot analysis of CHOP; conditions: IEC-6 cells, 4 h; for Effect of antioxidant on ritonavir-induced CHOP expression: ritonavir 15 µM
IEC-6 cells = assay: Measurement of intracellular ROS; conditions: ritonavir 15 µM, VC 15 µg/ml, EL 20 µg/ml, OA 10 µg/ml, 4 h
How it was run: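 IEC-6 rat intestinal epithelial cells (passages 15-20; DMEM, 10% FBS, 0.1 U/mL insulin, penicillin/streptomycin, 37 °C, 5% CO2) in 12-well plates are exposed for 4 h to test compound with or without antioxidant, all in DMSO. One fraction is used for protein. The other is lysed in 0.1 N NaOH/50% methanol and centrifuged, and fluorescence is read at ex 485/em 520 nm. Results are mean ± SD of 3 independent experiments.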

[1] = test system: IEC-6 stable cell line expressing SEAP; assay: SEAP enzyme activity assay; conditions: ritonavir 15 µM; VC 15 µg/ml, VE 20 µg/ml, EL 20 µg/ml, OA 10 µg/ml; 24 h
How it was run: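 An IEC-6 line stably transfected with pSEAP reporter plasmid is treated for 24 h with test compound (15 µM) alone or with individual antioxidant. DMSO is the vehicle control and thapsigargin 100 nM is the ER-stress reference. Secreted alkaline phosphatase activity is expressed as percent of vehicle control. Results are mean ± SD of 3 independent experiments.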

CHOP expression (CHOP; 15 µM)	Molecule	Effect of antioxidant on ritonavir-induced CHOP expression (CHOP)	Effect of antioxidant on ritonavir-induced ROS production (IEC-6 cells)	Effect of antioxidant on ritonavir-induced inhibition of SEAP activity [1]
	CCCCCCCC/C=C\CCCCCCCC(=O)O [oleic acid]	significantly reduced	able to reduce	significantly inhibited
significantly induced	CC(C)c1nc(CN(C)C(=O)N[C@H](C(=O)N[C@@H](Cc2ccccc2)C[C@H](O)[C@H](Cc2ccccc2)NC(=O)OCc2cncs2)C(C)C)cs1 [ritonavir, reference compound]			
	O=C1O[C@H]([C@@H](O)CO)C(O)=C1O [vitamin C]	significantly reduced	able to reduce	significantly inhibited
	CCCCC/C=C\C/C=C\CCCCCCCC(=O)OCC [ethyl linoleate]	significantly reduced	able to reduce	significantly inhibited
	vitamin E	less effect		significantly inhibited
